According to ChEMBL document CHEMBL1133306, “Discovery of a new class of p38 kinase inhibitors” (Bioorg Med Chem Lett, 2000):

What was measured:
[1] = target: T1, Mitogen-activated protein kinase 14 (Homo sapiens, UniProt Q16539); test: Inhibitory activity against Mitogen-activated protein kinase p38 alpha 2 (expressed Escherichia coli) at concentration of 500 nM
Procedure, shortened: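 Activated p38 α2 (0.05 µg/well) phosphorylating myelin basic protein (10 µg/well) in 25 mM HEPES pH 7.4, 20 mM MgCl₂, 150 mM NaCl. Compounds were added from 10% DMSO in water. Reactions were started with 10 µM ATP plus 0.2 µCi [γ-33P]ATP per well, run 35 min at 32 °C, and stopped with HCl. Filter-bound ³³P was counted by scintillation.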

[2] = target: T1, Mitogen-activated protein kinase 14; test: Inhibitory activity against Mitogen-activated protein kinase p38 alpha 2 expressed in Escherichia coli.
[3] = test system: SW1353; test: Compound was evaluated for its ability to inhibit IL-6 production in SW1353 cells treated with cytokines IL-1 and TNF; type: functional, cell-based; settings: Homo sapiens

T1 sequence (Q16539 whole entry): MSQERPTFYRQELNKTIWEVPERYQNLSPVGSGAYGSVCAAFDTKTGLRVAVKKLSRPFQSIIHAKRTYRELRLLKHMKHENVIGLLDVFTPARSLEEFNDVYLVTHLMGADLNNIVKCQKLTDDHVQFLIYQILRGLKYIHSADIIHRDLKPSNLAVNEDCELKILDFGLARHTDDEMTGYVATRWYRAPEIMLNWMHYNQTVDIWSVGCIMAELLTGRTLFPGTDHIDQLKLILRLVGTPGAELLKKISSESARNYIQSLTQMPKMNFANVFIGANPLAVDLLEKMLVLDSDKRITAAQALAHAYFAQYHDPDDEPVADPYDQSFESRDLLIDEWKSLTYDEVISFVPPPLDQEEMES

Structure (SMILES) | inhibition [1] [%] | IC50 [2] [nM] | IC50 [3] [nM]
CC(C)(C)c1cc(NC(=O)Nc2ccc(Cl)cc2)on1 | 68 | 260 | –
CC(=O)Nc1cccc(NC(=O)Nc2cc(C(C)(C)C)no2)c1 | 11 | – | –
CC(C)(C)c1cc(NC(=O)Nc2cccc(Cl)c2Cl)no1 | 88 | 58 | 1200
CC(=O)Nc1cccc(NC(=O)Nc2cc(C(C)(C)C)on2)c1 | 18 | – | –
CC(C)(C)c1cc(NC(=O)Nc2ccccc2C(F)(F)F)no1 | 36 | – | –
CC(C)(C)c1cc(NC(=O)Nc2ccc(Cl)c(Cl)c2)on1 | 62 | 220 | –
CC(C)(C)c1cc(NC(=O)Nc2cc(Br)cc(Br)c2)no1 | – | 710 | –
Cc1cccc(NC(=O)Nc2cc(C(C)(C)C)no2)c1C | 49 | – | –
CC(C)(C)c1cc(NC(=O)Nc2ccc(F)cc2)on1 | 41 | – | –
CC(C)(C)c1cc(NC(=O)Nc2ccc(C(F)(F)F)cc2)no1 | 39 | – | –
Cc1cccc(NC(=O)Nc2cc(C(C)(C)C)on2)c1C | 54 | – | –
CC(=O)Nc1ccc(NC(=O)Nc2cc(C(C)(C)C)no2)cc1 | 20 | – | –
Cc1cc(F)ccc1-c1cc(N(C(N)=O)c2c(Cl)cccc2Cl)ccc1CO | – | 2 | –
CC(C)(C)c1cc(NC(=O)Nc2ccccc2)no1 | 33 | – | –
CC(C)(C)c1cc(NC(=O)Nc2ccc(F)cc2)no1 | 74 | 190 | –
O=C(Nc1cc(C23CC4CC(CC(C4)C2)C3)no1)Nc1cccc(Cl)c1Cl | 9 | – | –
CC(C)(C)c1cc(NC(=O)Nc2ccc(C(F)(F)F)cc2)on1 | 77 | 200 | –
CC(=O)Nc1ccc(NC(=O)Nc2cc(C(C)(C)C)on2)cc1 | 14 | – | –
O=C(Nc1cc(C2CCC2)no1)Nc1cccc(Cl)c1Cl | 57 | 370 | –
CC(C)(C)c1cc(NC(=O)Nc2ccc(Cl)cc2C(F)(F)F)no1 | 9 | – | –

Now from value to compound, other results behind:

inhibition [1] [%] | IC50 [2] [nM] | Structure (SMILES) | IC50 [3] [nM]
93 | 36 | CC(C)(C)c1cc(NC(=O)Nc2cccc(Cl)c2Cl)on1 | –
1 | – | CC(C)(C)c1nnc(NC(=O)Nc2cccc(Cl)c2Cl)s1 | –
34 | 920 | Cc1c(C(C)C)noc1NC(=O)Nc1cccc(Cl)c1Cl | –
81 | 120 | CC(C)(C)Cc1cc(NC(=O)Nc2cccc(Cl)c2Cl)on1 | –
18 | – | CCC(C)(C)c1noc(NC(=O)Nc2cccc(Cl)c2Cl)c1C | –
82 | 120 | CC(C)(C)c1ccc(NC(=O)Nc2cccc(Cl)c2Cl)s1 | –
83 | 120 | CCC(C)(C)c1cc(NC(=O)Nc2cccc(Cl)c2Cl)on1 | –
62 | 290 | CC(C)c1cc(NC(=O)Nc2cccc(Cl)c2Cl)on1 | –
18 | – | Cc1c(C(C)(C)C)noc1NC(=O)Nc1cccc(Cl)c1Cl | –
4 | – | Cc1cc(NC(=O)Nc2cccc(Cl)c2Cl)on1 | –
33 | 1100 | CCCCc1cc(NC(=O)Nc2cccc(Cl)c2Cl)on1 | –
76 | 160 | CC(C)(C)c1cc(NC(=O)Nc2cccc(Cl)c2Cl)cs1 | –
